{"source": "ChEMBL document CHEMBL4765310", "about": "“Discovery of 4-(3,5-dimethoxy-4-(((4-methoxyphenethyl)amino)methyl)phenoxy)-N-phenylaniline as a novel c-myc inhibitor against colorectal cancer in vitro and in vivo” (Eur J Med Chem, 2020)", "key": {"HCT-15": {"tested_on": "HCT-15", "test": "Antiproliferative activity against human HCT-15 cells assessed as inhibition of cell viability measured after 72 hrs by MTT assay", "type": "functional, cell-based", "settings": "HCT-15, 72 h", "summary_of_the_method": "(§1)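 Cells kept at 37 °C, 5% CO₂ in RPMI 1640, L-15 or DMEM with 10% FBS and 1% penicillin-streptomycin. Plated at 2-4 × 10³ cells/well and dosed 24 h after plating. After 72 h exposure, MTT added for 2-4 h at 37 °C. Formazan dissolved in DMSO, absorbance read at 570 nm. IC50 is the mean of at least three independent experiments.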"}, "L02": {"tested_on": "L02", "test": "Cytotoxicity against human L02 cells assessed as inhibition of cell viability at 0.625 to 40 uM measured after 72 hrs by MTT assay", "type": "cell-based", "settings": "l02, 72 h, dose 0.625-40 µM", "summary_of_the_method": "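Cells were grown at 37 °C, 5% CO2, in medium with 10% FBS, and seeded at 2–4×10^3 cells/well. Compound was added 24 h after plating and left for 72 h. MTT (5 mg/mL stock) was then added for 2–4 h at 37 °C, formazan was dissolved in DMSO, and absorbance read at 570 nm. Values are means of at least three independent experiments.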"}, "HT-29 [1]": {"tested_on": "HT-29", "test": "Antiproliferative activity against human HT-29 cells assessed as inhibition of cell viability measured after 72 hrs by MTT assay", "type": "functional, cell-based", "settings": "HT-29, 72 h", "summary_of_the_method": "as §1"}, "[2]": {"test": "Toxicity in Balb/c mouse xenografted with human HT-29 cells assessed as reduction in body weight at 30 mg/kg, po administered via gavage measured after 10 days", "type": "organism-based", "settings": "in vivo, 240 h, time 10 day", "summary_of_the_method": "(§2)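 Female BALB/c nude mice, 6–7 weeks old, injected subcutaneously with 8×10^6 HT29 cells. At about 100 mm³ average tumour volume, mice were randomised into groups (n=5). Dosing was daily oral gavage for 30 days in 10% DMSO/1% Tween-80/saline, with a vehicle group. Tumour size (calipers; 0.5 × shortest diameter² × longest diameter) and body weight were recorded every two days.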"}, "HCT-116": {"tested_on": "HCT-116", "test": "Antiproliferative activity against human HCT-116 cells assessed as inhibition of cell viability measured after 72 hrs by MTT assay", "type": "functional, cell-based", "settings": "HCT-116, 72 h", "summary_of_the_method": "as §1"}, "SW-620": {"tested_on": "SW-620", "test": "Antiproliferative activity against human SW-620 cells assessed as inhibition of cell viability measured after 72 hrs by MTT assay", "type": "functional, cell-based", "settings": "SW-620, 72 h", "summary_of_the_method": "as §1"}, "DLD-1": {"tested_on": "DLD-1", "test": "Antiproliferative activity against human DLD-1 cells assessed as inhibition of cell viability measured after 72 hrs by MTT assay", "type": "functional, cell-based", "settings": "DLD-1, 72 h", "summary_of_the_method": "as §1"}, "HT-29 [3]": {"tested_on": "HT-29", "test": "Antitumour activity against human HT-29 cells xenografted in Balb/c mouse assessed as inhibition of tumour growth at 30 mg/kg, po administered via gavage for 30 days and measured every 2 days by vernier caliper analysis", "type": "functional, organism-based", "settings": "time 30.0 day", "summary_of_the_method": "as §2"}}, "note": "Active and inactive are the calls of the source. No cut-off for these calls is given here.", "data": [{"molecule": "O=c1[nH]cc(F)c(=O)[nH]1", "note": "[FLUOROURACIL]", "values": [{"measurement": "IC50", "setting": "HCT-15", "result": 10.9, "unit": "µM"}, {"measurement": "Activity", "setting": "L02", "result": "Toxic"}, {"measurement": "IC50", "setting": "HT-29 [1]", "result": 13.4, "unit": "µM"}, {"measurement": "Activity", "setting": "[2]", "result": "Toxic"}, {"measurement": "IC50", "setting": "HCT-116", "result": 12.3, "unit": "µM"}, {"measurement": "IC50", "setting": "SW-620", "result": 15.3, "unit": "µM"}, {"measurement": "IC50", "setting": "DLD-1", "result": 11.4, "unit": "µM"}, {"measurement": "Activity", "setting": "HT-29 [3]", "result": "Active"}]}]}
